{"data": "Results collected from several papers", "cell line": "A549", "effect on": "cell growth or viability", "note": "Compare with care: the assays were run in different laboratories."}
{"SMILES": "CC[C@@]1(OC(=O)[C@@H](N)Cc2ccccc2)C(=O)OCc2c1cc1n(c2=O)Cc2cc3cc4c(cc3nc2-1)OCO4", "method": "MTT", "IC50": "36 nM"}
{"SMILES": "N.N.[Cl][Pt][Cl]", "method": "MTT", "time": "24 h", "IC50": "5350 nM"}
{"SMILES": "O=C(N/N=C1\\C(=O)N(Cc2ccccc2)c2ccc(Br)cc21)c1cc2ccccc2[nH]1", "IC50": "650 nM"}
{"SMILES": "COc1cccc2c1C(=O)c1c(O)c3c(c(O)c1C2=O)C[C@@](O)(C(=O)CO)C[C@@H]3O[C@H]1C[C@H](N)[C@H](O[C@@H]2CCCCO2)[C@H](C)O1", "method": "MTT", "time": "12 h", "IC50": "5800 nM"}
{"SMILES": "CCCCCCCC(=O)SCC/C=C/[C@@H]1CC(=O)NCc2nc(cs2)C2=N[C@@](C)(CS2)C(=O)N[C@@H](C(C)C)C(=O)O1", "method": "resazurin", "time": "48 h", "IC50": "3.8 nM"}
{"SMILES": "CC[C@@]1(OC(=O)C(C)c2cccc(C(=O)c3ccccc3)c2)C(=O)OCc2c1cc1n(c2=O)Cc2cc3cc4c(cc3nc2-1)OCO4 (some centres unmarked)", "method": "MTT", "IC50": "289 nM"}
{"SMILES": "Cc1ccc(CN2C(=O)/C(=N\\NC(=O)c3cc4ccccc4[nH]3)c3ccccc32)cc1", "IC50": "640 nM"}
{"SMILES": "CSC(=NNC(=O)c1ccc(Cl)c(Cl)c1)SC", "method": "MTT", "time": "5 days", "IC50": "69000 nM"}
{"SMILES": "CC[C@@]1(O)C(=O)OCc2c1cc1n(c2=O)Cc2cc3cc4c(cc3nc2-1)OCO4", "method": "MTT", "time": "72 h", "IC50": "29 nM"}
{"SMILES": "Nc1cc(Cl)c(Cl)cc1N", "time": "72 h", "IC50": "120000 nM"}
{"SMILES": "CC[C@@]1(OC(=O)Cc2c(C)n(C(=O)c3ccc(Cl)cc3)c3ccc(OC)cc23)C(=O)OCc2c1cc1n(c2=O)Cc2cc3cc4c(cc3nc2-1)OCO4", "method": "MTT", "IC50": "263 nM"}
{"SMILES": "O=C(N/N=C1\\C(=O)N(Cc2ccc(Cl)cc2)c2ccccc21)c1cc2ccccc2[nH]1", "IC50": "1050 nM"}
{"SMILES": "CC[C@@]1(OC(=O)CN)C(=O)OCc2c1cc1n(c2=O)Cc2cc3cc4c(cc3nc2-1)OCO4", "method": "MTT", "IC50": "29 nM"}
{"SMILES": "COc1c2c(cc3c1OCO3)[C@]13C=C[C@H](OC)C[C@@H]1[N@](C2)C[C@H]3OC(=O)c1ccoc1", "method": "WST-1", "IC50": "> 10000 nM"}
{"SMILES": "CCC1(OC(=O)C(C)c2ccc3cc(OC)ccc3c2)C(=O)OCc2c1cc1n(c2=O)Cc2cc3cc4c(cc3nc2-1)OCO4 (centres unmarked)", "method": "MTT", "IC50": "471 nM"}
{"SMILES": "CC1=C(O)C(=O)C=C2C1=CC=C1[C@@]2(C)CC[C@@]2(C)[C@@H]3C[C@](C)(C(=O)OCCCn4cc(C=O)c5ccccc54)CC[C@]3(C)CC[C@]12C", "method": "MTT", "time": "48 h", "IC50": "7830 nM"}
{"SMILES": "CC1=CC(=O)c2c(O)cccc2C1=O", "method": "SRB", "IC50": "2820 nM"}
{"SMILES": "O=C(N/N=C1\\C(=O)N(Cc2ccccc2)c2ccc(Cl)cc21)c1cc2ccccc2[nH]1", "method": "imaging", "time": "48 h", "IC50": "1380 nM"}
{"SMILES": "N.N.[Cl][Pt][Cl]", "method": "MTT", "time": "48 h", "IC50": "9240 nM"}
{"SMILES": "Nc1cc(I)c(I)cc1N", "time": "72 h", "IC50": "25000 nM"}
